Laboratory results as given in ChEMBL document CHEMBL3751813, “Nonpeptidic Amphiphilic Xanthone Derivatives: Structure-Activity Relationship and Membrane-Targeting Properties” (J Med Chem, 2016).
Values after ≈ are worked out from the molar mass of the structure shown. Active and inactive are the calls of the source. The rule behind the calls is not given here.

How the values were obtained:
Staphylococcus aureus [1] = experiment: Antibacterial activity against clinical isolates of methicillin-resistant Staphylococcus aureus DM21455 after 24 hrs by […]; assay type: functional; details: DM21455, 24 h
Staphylococcus aureus [2] = experiment: Antibacterial activity against clinical isolates of Staphylococcus aureus DM4001R after 24 hrs by […]; assay type: functional
Staphylococcus aureus [3] = experiment: Antibacterial activity against clinical isolates of methicillin-resistant Staphylococcus aureus DM9808R after 24 hrs by […]; assay type: functional
Staphylococcus aureus [4] = experiment: Induction of membrane permeabilization in clinical isolates of Staphylococcus aureus DM4001 by SYTOX green uptake assay; assay type: functional
Procedure, shortened: (§1)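 Exponential-phase cells washed twice in 20 mM PBS pH 7 and adjusted to OD620 0.09. Given 3 µM SYTOX Green and kept in the dark until fluorescence was stable, then compound added. Fluorescence followed in a stirred cuvette at ex 504/em 523 nm. Melittin 10 µg/mL was the positive control. Run at least twice; one run reported.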

[5] = Hemolytic activity against New Zealand white rabbit RBC after 1 hr by microplate reader analysis; assay type: ADME, cell-based, Oryctolagus cuniculus, Erythrocyte; details: rabbit red blood cells
Procedure, shortened: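 Rabbit RBCs spun from serum at 3,000 rpm for 10 min and washed twice in PBS. Mixed with compound in DMF at 4% v/v RBCs, 1 h at 37 °C. After centrifugation, hemoglobin in the supernatant read at 576 nm. 2% Triton X-100 was the positive control and 1% DMF the negative control.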

Bacillus cereus = experiment: Antibacterial activity against clinical isolates of Bacillus cereus ATCC 11778 after 24 hrs by […]; assay type: functional; details: ATCC 11778, 24 h
[6] = Cytotoxicity in human corneal fibroblasts at 4 times MIC incubated for 4 hrs by LDH release assay relative to control; details: corneal fibroblast
Staphylococcus aureus [7] = experiment: Induction of membrane permeabilization in clinical isolates of Staphylococcus aureus DM4001 assessed as ATP leakage at MIC incubated for 10 mins by firefly luciferase based luminometry analysis; assay type: functional
Procedure, shortened: (§2)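 Exponential-phase cells washed twice in 20 mM PBS pH 7 and set to OD620 0.3. Exposed 10 min at 37 °C, then spun at 4000 rpm for 5 min. Supernatant mixed with luciferase reagent (1 mM DTT, 0.5 mM D-luciferin, 1.25 µg/mL firefly luciferase). Luminescence read over 30 cycles.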

Staphylococcus aureus [8] = experiment: Bactericidal activity against clinical isolates of Staphylococcus aureus DM4001 assessed as log reduction in viability at 2 times MIC measured over 300 mins by time kill kinetic study; assay type: functional
Procedure, shortened: (§3)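 Colonies from 18–22 h TSA plates suspended in 0.31 mM phosphate buffer pH 7.2 at 10^5–10^6 CFU/mL. Treated at 1×, 2× and 4× MIC at 35 °C, sampled at 10 min, 30 min, 1 h, 2 h and 5 h. Ten-fold dilutions spread on MHA, 35 °C for 48–72 h, colonies counted. Detection limit 100 CFU/mL; bactericidal means 3-log drop versus untreated.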

[9] = Cytotoxicity in human corneal fibroblasts assessed as cell viability at 2 times MIC incubated for 4 hrs by luminescent cell viability assay relative to control; parameters: species or system Corneal fibroblast; details: read-out: Activity
Procedure, shortened: (§4)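 Cells plated at 10,000 per well and exposed 4 h in 100 µL. Plate equilibrated to 22 °C for 30 min, then read with CellTiter-Glo luminescence. 1% Triton X-100 set minimal viability and 0.5% DMF served as negative control. Viability computed relative to these controls.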

[10] = Cytotoxicity in human corneal fibroblasts at 2 times MIC incubated for 4 hrs by LDH release assay relative to control; details: corneal fibroblast
[11] = Cytotoxicity in human corneal fibroblasts at MIC incubated for 4 hrs by LDH release assay relative to control; details: corneal fibroblast
Staphylococcus aureus [12] = experiment: Induction of membrane permeabilization in clinical isolates of Staphylococcus aureus DM4001 at MIC by SYTOX green uptake assay; assay type: functional; procedure, shortened: as §1
Staphylococcus aureus [13] = experiment: Bactericidal activity against clinical isolates of Staphylococcus aureus DM4001 at 2 times MIC measured over 300 mins by time kill kinetic study; assay type: functional
Procedure, shortened: (§5)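 Cells from colonies on an 18–22 h TSA plate, suspended in 0.31 mM phosphate buffer pH 7.2 at 10^5–10^6 CFU/mL. Dosed at 1×, 2× and 4× MIC at 35 °C. Aliquots taken at 10 min, 30 min, 1 h, 2 h and 5 h, diluted ten-fold serially, spread on MHA and counted after 48–72 h at 35 °C. Detection limit 100 CFU/mL. Bactericidal means a 3-log drop versus untreated control.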

[14] = Selectivity index, ratio of HC50 for hemolytic activity against New Zealand white rabbit RBC to MIC for clinical isolates of Staphylococcus aureus DM4001
[15] = Cytotoxicity in human corneal fibroblasts assessed as cell viability at 4 times MIC incubated for 4 hrs by luminescent cell viability assay relative to control; parameters: species or system Corneal fibroblast; details: read-out: Activity; procedure, shortened: as §4
[16] = Cytotoxicity in human corneal fibroblasts assessed as cell viability at MIC incubated for 4 hrs by luminescent cell viability assay relative to control; parameters: species or system Corneal fibroblast; details: read-out: Activity; procedure, shortened: as §4
Staphylococcus aureus [17] = experiment: Bactericidal activity against clinical isolates of Staphylococcus aureus DM4001 assessed as log reduction in viability at 4 times MIC measured over 30 mins by time kill kinetic study; assay type: functional; procedure, shortened: as §5
[18] = Cytotoxicity in human corneal fibroblasts assessed as cell viability at 0.5 times MIC incubated for 4 hrs by luminescent cell viability assay relative to control; parameters: species or system Corneal fibroblast; details: read-out: Activity; procedure, shortened: as §4
[19] = Cytotoxicity in human corneal fibroblasts at 0.5 times MIC incubated for 4 hrs by LDH release assay relative to control; details: corneal fibroblast
Staphylococcus aureus [20] = experiment: Bactericidal activity against clinical isolates of Staphylococcus aureus DM4001 at 4 times MIC measured over 30 mins by time kill kinetic study; assay type: functional; procedure, shortened: as §5
Staphylococcus aureus [21] = experiment: Induction of membrane permeabilization in clinical isolates of Staphylococcus aureus DM4001 at 50 uM by SYTOX green uptake assay; assay type: functional; procedure, shortened: as §1
Staphylococcus aureus [22] = experiment: Induction of membrane permeabilization in clinical isolates of Staphylococcus aureus DM4001 assessed as ATP leakage at 50 uM incubated for 10 mins by firefly luciferase based luminometry analysis; assay type: functional; procedure, shortened: as §2
[23] = Membrane permeabilization activity assessed as release of calcein from DOPC liposomes at 16 to 64 lipid:compound ratio incubated for 30 mins by fluorescence assay; assay type: ADME; details: 0.5 h
[24] = Membrane permeabilization activity assessed as release of calcein from DOPE/DOPG liposomes at lipid:compound ratio of 16 incubated for 30 mins by fluorescence assay; assay type: ADME; details: 0.5 h
Procedure, shortened: (§6)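 Freeze-thawed, extruded, then gel-filtered. Final lipid 50 µM with compound added from DMF (<0.2%). Fluorescence at ex 490/em 520 nm over 30 min; 0.1% Triton X-100 defined 100% lysis.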

[25] = Membrane permeabilization activity assessed as release of calcein from DOPE/DOPG liposomes at lipid:compound ratio of 8 incubated for 30 mins by fluorescence assay; assay type: ADME; details: 0.5 h; procedure, shortened: as §6
[26] = Membrane permeabilization activity assessed as release of calcein from DOPC liposomes at lipid:compound ratio of => 16 incubated for 30 mins by fluorescence assay; assay type: ADME; details: 0.5 h; procedure, shortened: as §6
[27] = Membrane permeabilization activity assessed as release of calcein from DOPE/DOPG liposomes at lipid:compound ratio of => 16 incubated for 30 mins by fluorescence assay; assay type: ADME; details: 0.5 h; procedure, shortened: as §6
[28] = Membrane permeabilization activity assessed as release of calcein from DOPE/DOPG liposomes at lipid:compound ratio of 4 incubated for 30 mins by fluorescence assay; assay type: ADME; details: 0.5 h; procedure, shortened: as §6
[29] = Membrane permeabilization activity assessed as release of calcein from DOPC liposomes at lipid:compound ratio of 8 incubated for 30 mins by fluorescence assay; assay type: ADME; details: 0.5 h; procedure, shortened: as §6
[30] = Membrane permeabilization activity assessed as release of calcein from DOPC liposomes at lipid:compound ratio of 4 incubated for 30 mins by fluorescence assay; assay type: ADME; details: 0.5 h; procedure, shortened: as §6
Staphylococcus aureus [31] = experiment: Bactericidal activity against clinical isolates of methicillin resistant Staphylococcus aureus DM21455 assessed as log reduction in viability measured up to 300 mins by time kill kinetic study; assay type: functional, organism-based; procedure, shortened: as §3

Row | Structure (SMILES) | MIC (Staphylococcus aureus [1]) [µg/mL] | MIC (Staphylococcus aureus [2]) [µg/mL] | MIC (Staphylococcus aureus [3]) [µg/mL] | HC50 at 1 h [5] [µg/mL] | MIC (Bacillus cereus) [µg/mL] | Selectivity ratio [14] | Activity [25] | Activity [26] | Activity [27] | Activity [28] | Activity [29] | Activity [30] | further results
1 | CCN(CC)CCCCOc1cc2oc3cc(OCCCCN(CC)CC)c(OC)c(CC=C(C)C)c3c(=O)c2c(OCCCCN(CC)CC)c1CC=C(C)C | 25 (≈ 31.6 µM) | 12.5 (≈ 15.8 µM) | 50 (≈ 63.1 µM) | > 200 | 50 (≈ 63.1 µM) |  |  |  |  |  |  |  | Activity (Staphylococcus aureus [4]): 4305.1 cps
2 | COc1c(OCCCCN)cc2oc3cc(OCCCCN)c(CC=C(C)C)c(O)c3c(=O)c2c1CC=C(C)C | 1.56 (≈ 2.82 µM) | 1.56 (≈ 2.82 µM) | 3.12 (≈ 5.65 µM) | 80.2 | 3.12 (≈ 5.65 µM) | 51.4 |  |  |  |  |  |  | Activity [6]: 0.9%; Activity (Staphylococcus aureus [7]): 210 nM; LCK (Staphylococcus aureus [8]): 3; viability at 4 h, 2 times MIC [9]: 90.7%; Activity [10]: -0.5%; Activity [11]: -1%; Activity (Staphylococcus aureus [12]): 1497 cps; Activity (Staphylococcus aureus [13]): 99.9%; viability at 4 h, 4 times MIC [15]: 90.3%; viability at 4 h, 1 times MIC [16]: 91.7%; LCK (Staphylococcus aureus [17]): 3; viability at 4 h, 0.5 times MIC [18]: 98.5%; Activity [19]: -0.7%; Activity (Staphylococcus aureus [20]): 99.9%
3 | COc1c(OCCCCN(C)Cc2ccccc2)cc2oc3cc(OCCCCN(C)Cc4ccccc4)c(CC=C(C)C)c(O)c3c(=O)c2c1CC=C(C)C | > 50 | > 50 | > 50 | > 200 | > 50 |  |  |  |  |  |  |  | Activity (Staphylococcus aureus [21]): 1778 cps; Activity (Staphylococcus aureus [22]): 0.574 µM
4 | COc1c(OCCCCN(C)C)cc2oc3cc(OCCCCN(C)C)c(CC=C(C)C)c(O)c3c(=O)c2c1CC=C(C)C | 3.12 (≈ 5.13 µM) | 3.12 (≈ 5.13 µM) | 3.12 (≈ 5.13 µM) | 32.1 | 6.25 (≈ 10.3 µM) | 10.3 |  |  |  |  |  |  | Activity (Staphylococcus aureus [7]): 3769 nM; Activity (Staphylococcus aureus [12]): 23925 cps; Activity [23]: Active
5 | CCN(CC)CCCCOc1cc2oc3cc(OCCCCN(CC)CC)c(OC)c(CCC(C)C)c3c(=O)c2c(O)c1CCC(C)C | 25 (≈ 37.4 µM) | 3.12 (≈ 4.67 µM) | 12.5 (≈ 18.7 µM) | 48.6 | 25 (≈ 37.4 µM) | 15.6 | 58.6% |  |  |  |  |  | Activity [24]: 20.1%
6 | CCN(CC)CCCCOc1ccc2c(=O)c3c(O)cc(OCCCCN(CC)CC)cc3oc2c1 | > 50 | > 50 | > 50 | > 200 | > 50 |  | Not Active | Not Active | Not Active | Not Active | Not Active | Not Active | 
7 | CN[C@@H](CC(C)C)C(=O)N[C@H]1C(=O)N[C@@H](CC(N)=O)C(=O)N[C@H]2C(=O)N[C@H]3C(=O)N[C@H](C(=O)N[C@@H](C(=O)O)c4cc(O)cc(O)c4-c4cc3ccc4O)[C@H](O)c3ccc(c(Cl)c3)Oc3cc2cc(c3O[C@H]2O[C@@H](CO)[C@H](O)[C@@H](O)[C@@H]2O[C@@H]2C[C@@](C)(N)[C@@H](O)[C@@H](C)O2)Oc2ccc(cc2Cl)[C@H]1O |  |  |  |  |  |  |  |  |  |  |  |  | Activity (Staphylococcus aureus [31]): inactive
8 | O=c1c2ccc(O)cc2oc2cc(O)cc(O)c12 | > 50 | > 50 | > 50 | > 200 | > 50 |  | Not Active | Not Active | Not Active | Not Active | Not Active | Not Active | 
9 | COc1c(OCCCCN2CC[C@H](N(C)C)C2)cc2oc3cc(OCCCCN4CC[C@H](N(C)C)C4)c(CC=C(C)C)c(O)c3c(=O)c2c1CC=C(C)C | 6.25 (≈ 8.37 µM) | 12.5 (≈ 16.7 µM) | 6.25 (≈ 8.37 µM) | 28.9 | 6.25 (≈ 8.37 µM) | 2.3 |  |  |  |  |  |  | Activity (Staphylococcus aureus [21]): 58191 cps; Activity (Staphylococcus aureus [22]): 7.962 µM
10 | COc1c(O)cc2oc3cc(O)c(CCC(C)C)c(O)c3c(=O)c2c1CCC(C)C | > 50 | > 50 | > 50 | > 200 | > 50 |  | Not Active | Not Active | Not Active | Not Active | Not Active | Not Active | 
